Experimental data collected from several papers.
Lines come from different studies, so protocols differ.
EGFR L861Q: Epidermal growth factor receptor (EGFR, Homo sapiens, UniProt P00533, L861Q)
EGFR G719S: Epidermal growth factor receptor (EGFR, Homo sapiens, UniProt P00533, G719S)
EGFR: Epidermal growth factor receptor (EGFR, Homo sapiens, UniProt P00533)
EGFR L858R: Epidermal growth factor receptor (EGFR, Homo sapiens, UniProt P00533, L858R)
EGFR A750P/del747-749: Epidermal growth factor receptor (EGFR, Homo sapiens, UniProt P00533, A750P/del747-749)
EGFR L858R/T790M: Epidermal growth factor receptor (EGFR, Homo sapiens, UniProt P00533, L858R/T790M)
EGFR del746-750: Epidermal growth factor receptor (EGFR, Homo sapiens, UniProt P00533, del746-750)
EGFR G719C: Epidermal growth factor receptor (EGFR, Homo sapiens, UniProt P00533, G719C)
EGFR T790M: Epidermal growth factor receptor (EGFR, Homo sapiens, UniProt P00533, T790M)
EGFR del747-750/T751S: Epidermal growth factor receptor (EGFR, Homo sapiens, UniProt P00533, del747-750/T751S)

SMILES	target	read-out	technique	tested at	remaining binding [%]
O=C(NCC1CCOCC1)c1n[nH]cc1NC(=O)c1c(F)cccc1F	EGFR L861Q	binding	competition with immobilised ligand	1 µM	100
COc1ncc2cc3ccccc3nc2c1C#N	EGFR G719S	cell-free assay	competition with immobilised ligand	5 µM	95
O=C(Nc1cccnn1)N1CC(C/C=C/c2cncc(Oc3ccc(C(F)(F)F)cn3)n2)C1	EGFR G719S	cell-free assay	competition with immobilised ligand	1 µM	100
N[C@H]1CCN(c2nccc(-c3cnn4ncccc34)n2)C1	EGFR	binding		1 µM	100
N#Cc1ccccc1CSc1nnc2c(n1)[nH]c1ccccc12	EGFR L858R	binding	competition with immobilised ligand	10 µM	100
COc1cnc(Nc2cccc(S(N)(=O)=O)c2)nc1N1CCN(c2ccccc2)CC1	EGFR A750P/del747-749	binding	competition with immobilised ligand	1 µM	100
CN(C)c1ncc(F)c(-c2cnn3ncccc23)n1	EGFR L861Q	binding		1 µM	100
CCN1CCN(Cc2ccc(C(=O)Nc3ccc(C)c(Oc4ccc5c(c4)CC(=O)N5)c3)cc2C(F)(F)F)CC1	EGFR L861Q	binding	competition with immobilised ligand	1 µM	77
Nc1ncc2c(n1)-c1c([nH]c3ccc(C#CC4CC4)cc13)CCCC2	EGFR L858R/T790M	binding	competition with immobilised ligand	1 µM	87
COc1cccc(CNC(=O)c2nc3scc(COCc4ccc(C(=O)O)cc4)c3c(=O)[nH]2)c1	EGFR A750P/del747-749	cell-free assay	competition with immobilised ligand	1 µM	76
c1cnn2ncc(-c3ccnc(N4CCC45COC5)n3)c2c1	EGFR L861Q	binding		1 µM	96
O=C(Nc1c[nH]nc1C(=O)NC1CCNCC1)c1cc(F)cc(F)c1	EGFR del746-750	binding	competition with immobilised ligand	1 µM	100
O=C(NCCCN1CCOCC1)c1ccc(Nc2nccc(-c3cc4ccccc4s3)n2)cc1	EGFR A750P/del747-749	binding	competition with immobilised ligand	1 µM	100
c1cncc(-c2cccc(Nc3nccc(NC4CCCCC4)n3)c2)c1	EGFR G719C	binding	competition with immobilised ligand	10 µM	70
O=C(NCCCN1CCOCC1)c1ccc(Nc2ncc(Cl)c(-c3ccc(Cl)s3)n2)cc1	EGFR G719C	binding	competition with immobilised ligand	1 µM	100
CNC(=O)[C@@H]1CC[C@@H](n2c(-c3ccc4cnccc4c3)nc3ccc(C(=O)NCc4cccc(C(N)=O)c4)cc32)C1	EGFR L858R	binding	competition with immobilised ligand	1 µM	100
Cn1cc(Cl)c2c(Oc3c(F)cc(Nc4cc(Cl)nc(N)n4)cc3F)ccnc21	EGFR T790M	cell-free assay	competition with immobilised ligand	0.1 µM	88
F[C@@H]1CCN(c2nccc(-c3cnn4ncccc34)n2)C1	EGFR L858R/T790M	binding		1 µM	100

SMILES	target	read-out	technique	tested at	remaining binding [%]
O=C(NC1CCC1)c1ccc2nc(-c3cccc(NS(=O)(=O)NCCN4CCCCC4)c3)cn2c1	EGFR del747-750/T751S	cell-free assay	competition with immobilised ligand	10 µM	100
C[C@@H](c1cccc(C#N)c1)n1cc(Cl)cc(C(N)=O)c1=N	EGFR del746-750	cell-free assay	competition with immobilised ligand	1 µM	93
O=C(c1ccc(Nc2nccc(-c3cc4ccccc4s3)n2)cc1)N1CCC(N2CCCC2)CC1	EGFR L858R/T790M	binding	competition with immobilised ligand	1 µM	58
COc1cnc(Nc2cccc(S(N)(=O)=O)c2)nc1N1CCN(c2ccccc2)C(=O)C1	EGFR T790M	binding	competition with immobilised ligand	1 µM	92
O=C(c1ccc(Nc2ncc(Cl)c(-c3ccc(Cl)s3)n2)cc1)N1CCC(N2CCCC2)CC1	Epidermal growth factor receptor (EGFR, Homo sapiens, UniProt P00533, del747-752/P753S)	binding	competition with immobilised ligand	1 µM	82
CN1CCN(c2ccc(Nc3nccc(-c4ccccc4)n3)cc2C(F)(F)F)CC1	EGFR L858R	binding		10 µM	84
Cc1cnc(Nc2ccc(C(=O)N3CCC(N4CCCC4)CC3)cc2)nc1-c1cc2ccccc2s1	EGFR A750P/del747-749	binding	competition with immobilised ligand	1 µM	72
C[C@@H]1CN(c2cc(-c3n[nH]c4ccc(OC5(C)CC5)cc34)ncn2)C[C@H](C)O1	EGFR L858R	cell-free assay	competition with immobilised ligand	0.1 µM	82
CN1CCN(c2ccc(Nc3nccc(-c4cccc([N+](=O)[O-])c4)n3)cc2C(F)(F)F)CC1	EGFR L858R	binding		10 µM	72
C[C@@H]1CCN(c2nccc(-c3cnn4ncccc34)n2)C1	EGFR L861Q	binding		1 µM	92
Cc1c(-c2ccccc2)oc2c(C(=O)OCCN3CCCCC3)cccc2c1=O	EGFR	cell-free assay	competition with immobilised ligand	10 µM	88
O=C(NCCCC1CCCCC1)c1ccc(CNC(=O)c2cnn(-c3ccccc3)c2C(F)(F)F)cc1	EGFR L858R/T790M	cell-free assay	competition with immobilised ligand	0.1 µM	95
CN(C)c1nccc(-c2cnn3ncccc23)n1	EGFR T790M	binding		1 µM	100
CS(=O)(=O)NCC[C@H](NC(=O)c1cncc2c1cnn2-c1ccc(F)cc1)c1ccnc(S(C)(=O)=O)c1	EGFR G719S	cell-free assay	competition with immobilised ligand	1 µM	75
CN(C)c1nccc(-c2cnc3ncccn23)n1	EGFR	binding		1 µM	63
O=C(c1ccc(Nc2ncc(Cl)c(-c3cc4ccccc4s3)n2)cc1)N1CCC(N2CCCC2)CC1	EGFR del747-750/T751S	binding	competition with immobilised ligand	1 µM	89
CC(=O)N1CCC(c2ccc(C(=O)NC(=N)N)cc2C(F)(F)F)CC1	EGFR del747-750/T751S	cell-free assay	competition with immobilised ligand	1 µM	100
COc1ccnn2ncc(-c3ccnc(N(C)C)n3)c12	EGFR L858R	binding		1 µM	100
